Data as given in ChEMBL document CHEMBL2046403, “Biochemical and pharmacological evaluation of 4-hydroxychromen-2-ones bearing polar C-3 substituents as anticoagulants” (Eur J Med Chem, 2012).
Blank lines part the entries; values can stand above or below the compound they belong to.

Tests used:
Plasma [1] = assay: Anticoagulant activity in human plasma assessed as prothrombin time at 1 mg/ml; type: functional
In short: (§1)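 Frozen human plasma (blood type A+) was used. Compounds were prepared at 1 mg/mL in a vehicle of 96% EtOH, 0.9% NaCl, 20% glycerol and phosphate buffer pH 7. Prothrombin time was measured by Quick method and reported in seconds and as INR, with SD from at least three measurements.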

Plasma [2] = assay: Anticoagulant activity in Wistar albino rat plasma assessed as prothrombin time at 0.1 mg/kg, ip; type: functional; details: route intraperitoneal
In short: (§2)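 Adult Wistar rats (2.5 months, 220–250 g), three per compound and control, were given a single i.p. dose of 0.1 or 0.5 mg/kg in ethanol solution and sacrificed 24 h later. […] Plasma prothrombin time was measured by Quick method and reported in seconds and as INR, from at least three measurements.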

Plasma [3] = assay: Anticoagulant activity in Wistar albino rat plasma assessed as prothrombin time at 0.5 mg/kg, ip; type: functional; details: route intraperitoneal
In short: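 Adult Wistar rats (2.5 months, 220–250 g), three per compound and control, were given a single i.p. dose of 0.1 or 0.5 mg/kg in ethanol solution and sacrificed 24 h later. Plasma prothrombin time was measured by Quick method and reported in seconds and as INR, from at least three measurements.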

Plasma [4] = assay: Anticoagulant activity in Wistar albino rat plasma assessed as fibrinogen level; type: functional
In short: (§3)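 Adult albino Wistar rats (2.5 months old, 220–250 g), three per compound and control. […] Fibrin time and fibrinogen were determined on plasma. Fibrinogen was quantified by biuret method at 540 nm. At least three measurements, reported with standard deviation.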

Plasma [5] = assay: Anticoagulant activity in Wistar albino rat plasma assessed as fibrin time; type: functional; in short: as §3
Rattus norvegicus [6] = assay: Hepatotoxicity in Wistar albino rat assessed as change in serum protein level at 0.5 mg/kg, ip measured after 24 hrs; type: toxicity, organism-based; design: dose 0.5 mg/kg, route intraperitoneal; details: in vivo
Rattus norvegicus [7] = assay: Hepatotoxicity in Wistar albino rat assessed as change in serum albumin level at 0.5 mg/kg, ip measured after 24 hrs; type: toxicity, organism-based; design: dose 0.5 mg/kg, route intraperitoneal; details: in vivo
Plasma [8] = assay: Anticoagulant activity in human plasma assessed as international normalized ratio at 1 mg/ml; type: functional; in short: as §1
Plasma [9] = assay: Anticoagulant activity in Wistar albino rat plasma assessed as international normalized ratio at 0.1 mg/kg, ip; type: functional; details: route intraperitoneal; in short: as §2
Plasma [10] = assay: Anticoagulant activity in Wistar albino rat plasma assessed as international normalized ratio at 0.5 mg/kg, ip; type: functional; details: route intraperitoneal; in short: as §2
Rattus norvegicus [11] = assay: Hepatotoxicity in Wistar albino rat assessed as change in serum protein level at 0.5 mg/kg/day, ip administered for 5 days; type: toxicity, organism-based; design: route intraperitoneal; details: in vivo, 120 h
Rattus norvegicus [12] = assay: Hepatotoxicity in Wistar albino rat assessed as change in serum albumin level at 0.5 mg/kg/day, ip administered for 5 days; type: toxicity, organism-based; design: route intraperitoneal; details: in vivo, 120 h
Rattus norvegicus [13] = assay: Anticoagulant activity in Wistar rats in vivo assessed as prothrombin time
Rattus norvegicus [14] = assay: Toxicity in Wistar albino rat assessed as lethal dose at 0.5 mg/kg/day, ip administered for 5 days; type: organism-based; design: route intraperitoneal; details: in vivo, 120 h
Rattus norvegicus [15] = assay: Hepatotoxicity in Wistar albino rat assessed as change in serum bilirubin level at 0.5 mg/kg, ip measured after 24 hrs; type: toxicity, organism-based; design: dose 0.5 mg/kg, route intraperitoneal; details: in vivo
Rattus norvegicus [16] = assay: Hepatotoxicity in Wistar albino rat assessed as change in serum AST level at 0.5 mg/kg, ip measured after 24 hrs; type: toxicity, organism-based; design: dose 0.5 mg/kg, route intraperitoneal; details: in vivo
Rattus norvegicus [17] = assay: Hepatotoxicity in Wistar albino rat assessed as change in serum ALT level at 0.5 mg/kg, ip measured after 24 hrs; type: toxicity, organism-based; design: dose 0.5 mg/kg, route intraperitoneal; details: in vivo
Rattus norvegicus [18] = assay: Hepatotoxicity in Wistar albino rat assessed as change in serum ALP level at 0.5 mg/kg, ip measured after 24 hrs; type: toxicity, organism-based; design: dose 0.5 mg/kg, route intraperitoneal; details: in vivo
Rattus norvegicus [19] = assay: Hepatotoxicity in Wistar albino rat assessed as change in serum gamma-GT level at 0.5 mg/kg, ip measured after 24 hrs; type: toxicity, organism-based; design: dose 0.5 mg/kg, route intraperitoneal; details: in vivo
Rattus norvegicus [20] = assay: Hepatotoxicity in Wistar albino rat assessed as change in serum iron level at 0.5 mg/kg, ip measured after 24 hrs; type: toxicity, organism-based; design: dose 0.5 mg/kg, route intraperitoneal; details: in vivo

IC50 (Rattus norvegicus [13]): 2340 µM
Structure (SMILES): C/C(=C(\C#N)C(=O)O)c1c(O)c2ccccc2oc1=O
PT (Plasma [1]): 21 s | PT (Plasma [2]): 8.2 s | PT (Plasma [3]): 9.2 s | Activity (Plasma [4]): 0.5 g/L | Time (Plasma [5]): 196.8 s | Activity (Rattus norvegicus [6]): 68.9 g/L | Activity (Rattus norvegicus [7]): 38.6 g/L | Ratio (Plasma [8]): 2.25 | Ratio (Plasma [9]): 0.66 | Ratio (Plasma [10]): 0.69 | Activity (Rattus norvegicus [11]): 68.9 g/L | Activity (Rattus norvegicus [12]): 38.6 g/L

Structure (SMILES): CC(=O)CC(c1ccccc1)c1c(O)c2ccccc2oc1=O (stereo unspecified) [WARFARIN]
PT (Plasma [1]): 18.5 s | PT (Plasma [2]): 10.3 s | Activity (Plasma [4]): 1.9 g/L | Time (Plasma [5]): 33.4 s | Activity (Rattus norvegicus [14]): Toxic | Activity (Rattus norvegicus [15]): 1.3 µmol/L | Activity (Rattus norvegicus [16]): 277.3 U/L | Activity (Rattus norvegicus [17]): 51.5 U/L | Activity (Rattus norvegicus [18]): 170 U/L | Activity (Rattus norvegicus [19]): 3.4 U/L | Activity (Rattus norvegicus [20]): 22.3 µmol/L | Activity (Rattus norvegicus [6]): 59.4 g/L | Activity (Rattus norvegicus [7]): 34.5 g/L
